Eight compounds from ChEMBL document CHEMBL4311984, “Design and synthesis of H2S-donor hybrids: A new treatment for Alzheimer's disease?” (Eur J Med Chem, 2019) can be followed below.

In data set [1] the test system is BV-2. The data set is described as follows: Induction of H2S generation in mouse BV2 cells at 100 uM after 45 mins by WSP-1 fluorescence dye based spectrofluorimetric analysis. The format is functional, cell-based. The method, boiled down: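 BV-2 cells, 72 × 10³/well, were seeded serum-free 24 h before the assay and loaded with WSP-1 for 30 min. Dye was then replaced with compound in HEPES-buffered saline, pH 7.4 (vehicle DMSO 1%). Fluorescence was recorded for 45 min, and total H₂S release was expressed as AUC of fluorescence index. Data are mean ± SE, n=9, with diallyl disulfide as reference donor.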

Data set [2] concerns BV-2. The data set is described as follows: Cytoprotection against LPS-induced cell damage in mouse BV2 cells assessed as cell viability at 1 uM preincubated with compound for 1 hr followed by LPS addition and measured after 24 hrs by cell analyser based assay (reference value: 80.6 +/- 1.2%). The format is functional. The note with it: read-out: Activity.
Data set [3] relates to BV-2. The data set is described as follows: Antioxidant activity in mouse BV2 cells assessed as reduction in LPS-induced ROS release at 1 uM preincubated with compound for 1 hr followed by LPS addition and measured after 24 hrs by cell analyser based assay (reference value: 154 +/- 3.8%). The format is functional. Details: scale not given: the % may be the effect or the level left.

Data set [4] relates to BV-2. As to the kind of experiment: Inhibition of LPS-induced nitric oxide in mouse BV2 cells assessed as intracellular nitric oxide level at 1 uM preincubated with compound for 1 hr followed by LPS addition and measured after 24 hrs by cell analyser based assay (reference value: 145.7 +/- 4.4%). It is filed as functional. Details: scale not given: the % may be the effect or the level left.

The subject of data set [5] is SH-SY5Y. The data set is described as follows: Cytotoxicity against human SH-SY5Y cells assessed as cell viability up to 5 uM after 24 hrs by MTT assay. It is filed as cell-based. The method, boiled down: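 SH-SY5Y cells, 2 × 10⁴/well, were allowed 24 h to attach, then exposed for 24 h to a series of concentrations (1.25–40). MTT (0.5 mg/mL in HBSS) was applied for 2 h at 37 °C, and formazan was dissolved in isopropanol and read at 570 nm (ref 690 nm). Results are % viability versus untreated cells.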

Data set [6] has as its system SH-SY5Y. As to the kind of experiment: Antioxidant activity in human SH-SY5Y cells assessed as inhibition of H2O2-induced intracellular ROS generation at 5 uM preincubated with compound for 24 hrs followed by H2O2 addition after 30 mins by DCFH-DA dye based fluorescence assay. It is filed as functional, cell-based. The method, boiled down: (§1)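 SH-SY5Y cells, 2 × 10⁴/well, were allowed 24 h to attach, then given compound for 24 h at 37 °C. They were loaded with DCFH-DA ([…]) for 30 min at room temperature and then challenged with H₂O₂ or t-BuOOH, each at 50 µM, for 30 min. Results are percent inhibition of oxidant-induced ROS, mean ± SEM, n=3 independent experiments.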

Data set [7] relates to SH-SY5Y. The data set is described as follows: Antioxidant activity in human SH-SY5Y cells assessed as inhibition of tert-butyl hydroperoxide-induced intracellular ROS generation at 5 uM preincubated with compound for 24 hrs followed by tert-butyl hydroperoxide addition after 30 mins by DCFH-DA dye based fluorescence assay. The format is functional, cell-based. In a few lines: as §1

The subject of data set [8] is SH-SY5Y. As to the kind of experiment: Antioxidant activity in human SH-SY5Y cells assessed as increase in GSH level at 5 uM after 24 hrs by MCB-dye based fluorescence assay relative to control. The format is functional. In a few lines:
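SH-SY5Y cells, 2 × 10⁴/well, were allowed 24 h to attach, then given compound for 24 h at 37 °C in 5% CO₂. Medium was replaced with monochlorobimane for 30 min at 37 °C, and fluorescence read at ex 355/em 460 nm. Results are percent increase in GSH, mean ± SEM of three independent experiments.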

Data set [9] deals with T1, Nuclear factor erythroid 2-related factor 2 (Homo sapiens) (UniProt Q16236).
T1 sequence (whole entry): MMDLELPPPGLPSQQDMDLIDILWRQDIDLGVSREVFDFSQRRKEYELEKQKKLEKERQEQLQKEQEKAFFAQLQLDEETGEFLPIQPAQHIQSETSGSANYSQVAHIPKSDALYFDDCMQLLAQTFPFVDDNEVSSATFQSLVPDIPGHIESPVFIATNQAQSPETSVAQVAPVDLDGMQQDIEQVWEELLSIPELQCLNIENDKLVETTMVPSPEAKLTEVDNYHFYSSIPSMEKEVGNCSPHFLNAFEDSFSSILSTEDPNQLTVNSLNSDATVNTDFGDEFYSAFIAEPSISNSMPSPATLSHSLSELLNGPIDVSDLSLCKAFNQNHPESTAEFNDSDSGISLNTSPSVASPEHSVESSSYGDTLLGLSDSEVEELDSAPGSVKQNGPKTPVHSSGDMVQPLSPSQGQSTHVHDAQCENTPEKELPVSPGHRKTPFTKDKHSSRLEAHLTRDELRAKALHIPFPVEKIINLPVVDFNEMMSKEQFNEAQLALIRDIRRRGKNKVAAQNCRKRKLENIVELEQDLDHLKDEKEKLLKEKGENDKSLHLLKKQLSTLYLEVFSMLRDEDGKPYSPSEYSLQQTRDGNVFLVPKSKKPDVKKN
As to the kind of experiment: Activation of Nrf2 in human SH-SY5Y cells at 5 uM after 1 to 6 hrs by ELISA method. The format is cell-based. In a few lines: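 SH-SY5Y cells, 2 × 10⁶ per dish, exposed to compound for 1, 3 and 6 h at 37 °C in 5% CO₂. Nuclear extracts were then taken and active Nrf2 measured by DNA-binding ELISA (antibody recognises ARE-bound Nrf2). Results are fold increase over matched untreated cells, mean ± SEM of three independent experiments, two-way ANOVA with Bonferroni.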
For orientation: In an ELISA, binding on a coated surface is turned into a signal by an enzyme label.

For data set [10], the system named is SH-SY5Y. As to the kind of experiment: Neuroprotection against amyloid beta (1 to 42 residues)-induced toxicity in human SH-SY5Y cells preincubated for 24 hrs followed by amyloid beta addition and measured after 4 hrs by MTT-based exocytosis assay. It is filed as functional, cell-based. The method, boiled down: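 Aβ1-42 was dissolved in hexafluoroisopropanol (1 mg/mL), sonicated, held 24 h at room temperature and lyophilised. SH-SY5Y cells, 3 × 10⁴/well, were pretreated 24 h with compound and then given Aβ1-42 oligomers for 4 h at 37 °C. MTT (0.5 mg/mL in HBSS) was applied for 1 h, granules were solubilised in 10% Tween-20, and absorbance read at 570 nm (ref 690).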
On the technique in general: Tetrazolium assays rely on reduction of a dye to a coloured formazan, in cell work by metabolically active cells.

The test system of data set [11] is BV-2. The data set is described as follows: Inhibition of LPS-induced nitric oxide in mouse BV2 cells assessed as reduction in intracellular nitric oxide level at 1 uM preincubated with compound for 1 hr followed by LPS addition and measured after 24 hrs by cell analyser based assay (reference value: 145.7 +/- 4.4%). The format is functional.
The subject of data set [12] is BV-2. The data set is described as follows: Antioxidant activity in mouse BV2 cells assessed as effect on LPS-induced ROS release at 1 uM preincubated with compound for 1 hr followed by LPS addition and measured after 24 hrs by cell analyser based assay (reference value: 154 +/- 3.8%). It is filed as functional.
Data set [13] deals with BV-2. As to the kind of experiment: Cytoprotection against LPS-induced cell damage in mouse BV2 cells assessed as increase in cell viability at 1 uM preincubated with compound for 1 hr followed by LPS addition and measured after 24 hrs by cell analyser based assay (reference value: 80.6 +/- 1.2%). It is filed as functional.

Calls of active or inactive are those of the source. No cut-off for these calls is given here.

For `CCN(C)C(=O)Oc1cccc(NC(=O)CSCCCCN=C=S)c1`, the outcome in data set [1], in [6], in [7] and in data set [9] was Active. Also, the viability at 1 µM in data set [2] is 93%. Further, the Activity is given as 30 - 35% in data set [3], 114% in [4], “Non-Toxic” in [5] and 35.6% in [8]. Further, the outcome in [10] was inactive. The inhibition entry in data set [11] was “Active”.

With `CCN(C)C(=O)Oc1cccc([C@H](C)N(C)C)c1` [RIVASTIGMINE], in data set [1], the result was Active. Besides, the viability at 1 µM in data set [2] worked out at 84%. Further, the outcome in data set [12] was inactive. Also, the inhibition entry in data set [11] is “Active”.

On to `CCN(C)C(=O)Oc1cccc(CNC(=O)C[S+]([O-])CCCCN=C=S)c1` (stereo unspecified), for which the outcome in data set [1] and in [13] was Active. Moreover, the figures for the Activity in [3] and in data set [5] were 30 - 35% and “Non-Toxic”, respectively. The result in data set [10] was inactive. In data set [11], the inhibition result was “Active”.

For `CCN(C)C(=O)Oc1cccc(CCNC(=O)CSCCCCN=C=S)c1`, the outcome in data set [1] and in [13] was Active. For the same compound, the Activity in data set [3] is reported as 30 - 35%; in [4] it was 98.8%; in [5], “Non-Toxic”. Besides, the result in data set [10] was inactive. In addition, the inhibition entry in data set [11] is “Active”.

Turning to `CCN(C)C(=O)Oc1cccc(CNC(=O)CSCCCCN=C=S)c1`, the outcome in data set [1], in data set [13], in [6] and in data set [7] was Active. Also, the Activity is given as 30 - 35% in [3], 125.9% in [4], “Non-Toxic” in [5] and 25.73% in data set [8]. Also, the outcome in data set [9] and in data set [10] was inactive. Moreover, the inhibition entry in data set [11] is “Active”.

For `C=CCSSCC=C`, in data set [1], the result was Active.

Regarding `CCN(C)C(=O)Oc1cccc(NC(=O)C[S+]([O-])CCCCN=C=S)c1` (stereo unspecified), the outcome in [1] and in data set [13] was Active. Moreover, the Activity in data set [3] is recorded as 30 - 35%; in [5], “Non-Toxic”. Also, in [10], the result was inactive. Further, the inhibition entry in data set [11] is “Active”.

For the compound `CCN(C)C(=O)Oc1cccc(CCNC(=O)C[S+]([O-])CCCCN=C=S)c1` (stereo unspecified), in data set [1], the outcome was Active. Further, the values for the Activity in data set [3] and in [5] were 30 - 35% and “Non-Toxic”, respectively. Besides, the result in data set [10] was inactive. Moreover, the inhibition entry in data set [11] is “Active”.
